Measured values reported in ChEMBL document CHEMBL4477166, “18β-Glycyrrhetinic Acid Derivatives Possessing a Trihydroxylated A Ring Are Potent Gram-Positive Antibacterial Agents” (2016).
Values after ≈ are worked out from the molar mass of the structure shown. Active and inactive are the calls of the source. The calls are words filed in the database; no cut-off is given here.

Key:
[1] = test system: Pseudomonas aeruginosa; assay: Antibacterial activity against Pseudomonas aeruginosa at 100 uM measured after 5 to 6 hrs by microdilution assay; assay type: functional, organism-based
[2] = test system: Bacillus subtilis; assay: Antibacterial activity against Bacillus subtilis ATCC 6051 by microdilution assay; assay type: functional
How it was run: (§1)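 Turbidimetric broth microdilution. Log-phase cells were washed and resuspended in broth (LB at 37 °C for B. subtilis and S. aureus; oat bran broth at 28 °C for S. scabies) and seeded at 1 × 10⁵ CFU/mL. Twofold serial dilutions were made with DMSO ≤1% (v/v). A620 was read, then plates were incubated with vigorous shaking. MIC was the lowest concentration with no apparent growth versus vehicle-only medium without cells. Run in triplicate.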

[3] = test system: Escherichia coli; assay: Antibacterial activity against Escherichia coli at 100 uM measured after 5 to 6 hrs by microdilution assay; assay type: functional, organism-based
[4] = test system: Staphylococcus aureus; assay: Antibacterial activity against Staphylococcus aureus ATCC 25923 by microdilution assay; assay type: functional; how it was run: as §1
[5] = test system: Staphylococcus aureus; assay: Antibacterial activity against methicillin-resistant Staphylococcus aureus by microdilution assay; assay type: functional
How it was run: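 Log-phase cells seeded at 1 × 10⁵ CFU/mL. Twofold serial dilutions made in broth with DMSO cosolvent, at most 1% v/v. Turbidity read at 620 nm before and after incubation with vigorous shaking. MIC is the lowest concentration with no apparent growth versus the medium-plus-vehicle control. Run in triplicate.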

[6] = test system: Pseudomonas aeruginosa; assay: Antibacterial activity against multi-drug resistant Pseudomonas aeruginosa at 100 uM measured after 5 to 6 hrs by microdilution assay; assay type: functional, organism-based
How it was run: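 Log-phase cells seeded at 1 × 10⁵ CFU/mL. Single-dose screen at 100 μM, with DMSO cosolvent at most 1% v/v. Growth measured turbidimetrically at 620 nm, before and after incubation with vigorous shaking.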

[7] = test system: Streptomyces scabiei; assay: Antibacterial activity against Streptomyces scabiei CGMCC4.7610246 by microdilution assay; assay type: functional; how it was run: as §1

Compound	Activity [1]	MIC [2] [µg/mL]	Activity [3]	MIC [4] [µg/mL]	MIC [5] [µg/mL]	Activity [6]	MIC [7] [µg/mL]
CC1(C)[C@@H](O)[C@@H]2O[C@@H]2[C@]2(C)[C@H]3CC=C4[C@@H]5C[C@@](C)(C(=O)OCc6ccccc6)CC[C@]5(C)CC[C@@]4(C)[C@]3(C)CC[C@@H]12	inactive	> 50	inactive	> 50	> 50	inactive	> 50
CC1(C)[C@@H](O)CC[C@]2(C)[C@H]3CC=C4[C@@H]5C[C@@](C)(C(=O)O)CC[C@]5(C)CC[C@@]4(C)[C@]3(C)CC[C@@H]12	inactive	> 50	inactive	> 50	> 50	inactive	> 50
CCCOC(=O)[C@@]1(C)CC[C@]2(C)CC[C@]3(C)C(=CC(=O)[C@@H]4[C@@]5(C)[C@@H](O)[C@H](O)[C@H](O)C(C)(C)[C@@H]5CC[C@]43C)[C@@H]2C1	inactive	> 34.8	inactive	4.3 (≈ 7.89 µM)	2 (≈ 3.67 µM)	inactive	4.3 (≈ 7.89 µM)
CCCCCOC(=O)[C@@]1(C)CC[C@]2(C)CC[C@]3(C)C(=CC[C@@H]4[C@@]5(C)[C@@H](O)[C@H](O)[C@H](O)C(C)(C)[C@@H]5CC[C@]43C)[C@@H]2C1	inactive	> 50	inactive	> 50	> 50	inactive	> 50
CC1(C)[C@@H](O)[C@@H](O)[C@H](O)[C@]2(C)[C@H]3CC=C4[C@@H]5C[C@@](C)(C(=O)OCc6ccc(Cl)cc6)CC[C@]5(C)CC[C@@]4(C)[C@]3(C)CC[C@@H]12	inactive	> 50	inactive	> 50	> 50	inactive	> 50
CC1(C)[C@@H](O)[C@@H]2O[C@@H]2[C@]2(C)[C@H]3C(=O)C=C4[C@@H]5C[C@@](C)(C(=O)OCc6ccccc6)CC[C@]5(C)CC[C@@]4(C)[C@]3(C)CC[C@@H]12	inactive	> 50	inactive	> 50	> 50	inactive	> 50
CC1(C)C(=O)CC[C@]2(C)[C@H]3C(=O)C=C4[C@@H]5C[C@@](C)(C(=O)OCc6ccccc6)CC[C@]5(C)CC[C@@]4(C)[C@]3(C)CC[C@@H]12	inactive	> 50	inactive	> 50	> 50	inactive	> 50
CCOC(=O)[C@@]1(C)CC[C@]2(C)CC[C@]3(C)C(=CC(=O)[C@@H]4[C@@]5(C)[C@@H](O)[C@H](O)[C@H](O)C(C)(C)[C@@H]5CC[C@]43C)[C@@H]2C1	inactive	16.9 (≈ 31.8 µM)	inactive	4.2 (≈ 7.91 µM)	4 (≈ 7.54 µM)	inactive	2.1 (≈ 3.96 µM)
CC1(C)[C@H](O)[C@@H]2O[C@@H]2[C@]2(C)[C@H]3C(=O)C=C4[C@@H]5C[C@@](C)(C(=O)OCc6ccccc6)CC[C@]5(C)CC[C@@]4(C)[C@]3(C)CC[C@@H]12	inactive	> 36.7	inactive	> 36.7	> 32	inactive	36.7 (≈ 63.8 µM)
CC1(C)[C@@H](O)[C@@H](O)[C@H](O)[C@]2(C)[C@H]3C(=O)C=C4[C@@H]5C[C@@](C)(C(=O)OCc6ccccc6Cl)CC[C@]5(C)CC[C@@]4(C)[C@]3(C)CC[C@@H]12	inactive	> 50	inactive	> 50	> 50	inactive	> 50
CC1(C)[C@H](O)[C@@H](O)[C@H](O)[C@]2(C)[C@H]3C(=O)C=C4[C@@H]5C[C@@](C)(C(=O)O)CC[C@]5(C)CC[C@@]4(C)[C@]3(C)CC[C@@H]12	inactive	> 50	inactive	> 50	> 50	inactive	> 50
CC1(C)C(=O)[C@@H]2O[C@@H]2[C@]2(C)[C@H]3CC=C4[C@@H]5C[C@@](C)(C(=O)OCc6ccccc6)CC[C@]5(C)CC[C@@]4(C)[C@]3(C)CC[C@@H]12	inactive	> 50	inactive	> 50	> 50	inactive	> 50
CC1(C)[C@@H](O)CC[C@]2(C)[C@H]3C(=O)C=C4[C@@H]5C[C@@](C)(C(=O)OCc6ccccc6)CC[C@]5(C)CC[C@@]4(C)[C@]3(C)CC[C@@H]12	inactive	> 50	inactive	> 50	> 50	inactive	> 50
CC(C)OC(=O)[C@@]1(C)CC[C@]2(C)CC[C@]3(C)C(=CC(=O)[C@@H]4[C@@]5(C)[C@@H](O)[C@H](O)[C@H](O)C(C)(C)[C@@H]5CC[C@]43C)[C@@H]2C1	inactive	> 34.8	inactive	> 34.8	8 (≈ 14.7 µM)	inactive	> 34.8
CC1(C)C(=O)CC[C@]2(C)[C@H]3CC=C4[C@@H]5C[C@@](C)(C(=O)OCc6ccccc6)CC[C@]5(C)CC[C@@]4(C)[C@]3(C)CC[C@@H]12	inactive	> 50	inactive	> 50	> 50	inactive	> 50
CCCOC(=O)[C@@]1(C)CC[C@]2(C)CC[C@]3(C)C(=CC[C@@H]4[C@@]5(C)[C@@H](O)[C@H](O)[C@H](O)C(C)(C)[C@@H]5CC[C@]43C)[C@@H]2C1	inactive	> 33.9	inactive	8.4 (≈ 15.8 µM)	8 (≈ 15.1 µM)	inactive	> 33.9
CC1(C)[C@@H](O)CC[C@]2(C)[C@H]3CC=C4[C@@H]5C[C@@](C)(C(=O)OCc6ccccc6)CC[C@]5(C)CC[C@@]4(C)[C@]3(C)CC[C@@H]12	inactive	> 50	inactive	> 50	> 50	inactive	> 50
